Measured values gathered from unrelated publications.
TPR: Trypanothione reductase (TPR, Trypanosoma cruzi, UniProt P28593)
BCHE: Cholinesterase (BCHE, Homo sapiens, UniProt P06276)

The Ki of `CC(C)(O)[C@@H](Nc1nc(Cl)nc2c1ncn2[C@H]1[C@H](O)[C@H](O)[C@]2(CO)C[C@H]12)C1CC1` is reported as 2.73 µM (Muscarinic acetylcholine receptor M5 (CHRM5, Homo sapiens, UniProt P08912); ligand displacement, radioligand).
With `CC1=NCCc2c1[nH]c1cc(O)ccc21` the IC50 was 35 µM (Tyrosine-protein phosphatase non-receptor type 12 (PTPN12, Homo sapiens, UniProt Q05209); enzyme activity, inhibitor, fluorescence).
`CNC1CC(c2ccc(Cl)c(Cl)c2)c2ccccc21` (stereo not drawn) has an IC50 of 7.26 µM (TPR; enzyme activity, inhibitor, absorbance).
`C=CCn1c2cc(OC(=O)CCCCN3CCN(Cc4ccccc4C(F)(F)F)CC3)ccc2c2ccnc(C)c21` gave an IC50 of 0.357 µM (BCHE; enzyme activity, inhibitor, Ellman).
With `C[C@H](NC(=O)Cc1ccccc1)C(=O)N[C@H](Cc1c[nH]c2ccccc12)C(=O)NCCc1ccccc1` the EC50 was 0.0333 µM (Bombesin receptor subtype-3 (Brs3, Mus musculus, UniProt O54798); calcium signal, agonist, fluorescence).
The Ki of `Cc1cc(O)cc(C)c1C[C@H](N)C(=O)N[C@H](C)C(=O)N[C@@H](Cc1ccccc1)C(=O)N[C@@H](CCCN)C(N)=O` is reported as 3.3e-05 µM (Mu-type opioid receptor (OPRM1, Cavia porcellus, UniProt P97266); ligand displacement, radioligand; cell membranes).
With `C[C@H]1COC2=C1C(=O)C(=O)c1c2ccc2c1CCCC2(C)C` the Ki was over 100 µM (BCHE; enzyme activity, inhibitor).
`Cn1cc(-c2cccc(N3CCc4c(sc5c4CC(C)(C)C5)C3=O)c2CO)cc(Nc2ccncn2)c1=O` has a Ki of over 1.11 µM (Tyrosine-protein kinase Fgr (FGR, Homo sapiens, UniProt P09769); enzyme activity, inhibitor, FRET).
With `Cc1cc(C)c2[nH]c(=O)c(CN(CCO)C(=S)Nc3ccc(N4CCOCC4)cc3)cc2c1` the EC50 was 3.1 µM (Beta-glucuronidase (uidA, Escherichia coli, UniProt P05804); enzyme activity, inhibitor).
`c1ccc(CCCN2CCN(CCOC(c3ccccc3)c3ccccc3)CC2)cc1` gave an IC50 of 10.9 µM (TPR; enzyme activity, inhibitor, absorbance).
The IC50 of `C/C=C1\NC(=O)[C@@H](NC(=O)[C@@H](NC(=O)C/C(=C/Cl)CC)C(C)C)[C@@H](C)OC(=O)[C@H](C(C)C)NC(=O)[C@H](Cc2ccc(O)cc2)N(C)C(=O)[C@H](Cc2ccccc2)N2C(=O)[C@H](CC[C@H]2O)NC1=O` is reported as over 5 µM (Proteinase K (PROK, Engyodontium album, UniProt P06873); enzyme activity, inhibitor, fluorescence).
With `[O]=[V]([OH])([OH])[OH]` the IC50 was 40000 µM (Tyrosyl-DNA phosphodiesterase 2 (TDP2, Homo sapiens, UniProt O95551); enzyme activity, inhibitor, absorbance).
With `O=C(Nc1cccc(-c2ccn3c(CC4CC4)nnc3c2C(F)(F)F)c1)c1ccc(S(=O)(=O)F)cc1` the EC50 was over 50.1 µM (Metabotropic glutamate receptor 3 (GRM3, Homo sapiens, UniProt Q14832); calcium signal, agonist).
With `CNC(=O)[C@@]12C[C@@H]1[C@@H](n1cnc3c(NC)nc(C#Cc4ccc(Cl)s4)cc31)[C@H](O)[C@@H]2O` the Ki was over 10 µM (Sodium-dependent noradrenaline transporter (SLC6A2, Homo sapiens, UniProt P23975); ligand displacement, radioligand; cell membranes).
The Ki of `CC(=O)Nc1ccc(O)cc1` is reported as over 1000 µM (Ribosyldihydronicotinamide dehydrogenase [quinone] (NQO2, Homo sapiens, UniProt P16083); enzyme activity, inhibitor).
